Source: ChEMBL document CHEMBL4715738, “In Vitro Antibacterial Activity of Curcumin-Polymyxin B Combinations against Multidrug-Resistant Bacteria Associated with Traumatic Wound Infections” (J Nat Prod, 2016)
≈ marks a conversion by molar mass, not a printed value.

Columns and labels:
[1] = test system: Stenotrophomonas maltophilia; test: Synergistic antibacterial activity against Stenotrophomonas maltophilia NCTC 10258 assessed as fractional inhibitory concentration index measured after 24 hrs in presence of curcumin by checkerboard assay; assay type: functional
Outline: (§1)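 FICI calculated from combination MICs; ≤0.5 taken as synergy and >0.5–4.0 as additive. Where an MIC was not reached, the dilution above the highest concentration tested was used in the calculation. Run in triplicate and reported as means.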

Escherichia coli [2] = test: Antibacterial activity against Escherichia coli EC2 harboring CTX-M-15 assessed as reduction in bacterial growth incubated for 24 hrs; assay type: functional
Escherichia coli [3] = test: Synergistic antibacterial activity against Escherichia coli EC2 harboring CTX-M-15 assessed as fractional inhibitory concentration index measured after 24 hrs in presence of curcumin by checkerboard assay; assay type: functional
Outline: (§2)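 FICI was derived from checkerboard MICs. Synergy was defined as FICI ≤ 0.5 and additive as FICI > 0.5−4.0. Where an MIC was not reached, the dilution above the maximum dose was used in the FICI calculation. Experiments were run in triplicate and reported as means.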

Streptococcus pyogenes [4] = test: Antibacterial activity against Streptococcus pyogenes SPY2 assessed as reduction in bacterial growth incubated for 24 hrs; assay type: functional
[5] = test system: Stenotrophomonas maltophilia; test: Antibacterial activity against Stenotrophomonas maltophilia NCTC 10258 assessed as reduction in bacterial growth incubated for 24 hrs; assay type: functional
Streptococcus pyogenes [6] = test: Antibacterial activity against Streptococcus pyogenes SPY3 assessed as reduction in bacterial growth incubated for 24 hrs; assay type: functional
Staphylococcus aureus [7] = test: Antibacterial activity against vancomycin-intermediate resistant Staphylococcus aureus Mu50 assessed as reduction in bacterial growth incubated for 24 hrs; assay type: functional
Acinetobacter baumannii [8] = test: Antibacterial activity against Acinetobacter baumannii AB16 harboring OXA-23 clone 2 assessed as reduction in bacterial growth incubated for 24 hrs; assay type: functional
Enterococcus faecalis [9] = test: Antibacterial activity against […] Enterococcus faecalis ATCC 29212 assessed as reduction in bacterial growth incubated for 24 hrs in presence of curcumin; assay type: functional
Pseudomonas aeruginosa [10] = test: Antibacterial activity against Pseudomonas aeruginosa PA30 harboring VIM-2 assessed as reduction in bacterial growth incubated for 24 hrs; assay type: functional
Enterococcus faecium [11] = test: Antibacterial activity against vancomycin-resistant Enterococcus faecium OEF42 assessed as reduction in bacterial growth incubated for 24 hrs; assay type: functional
Staphylococcus aureus [12] = test: Synergistic antibacterial activity against Staphylococcus aureus ATCC 25923 assessed as fractional inhibitory concentration index measured after 24 hrs in presence of curcumin by checkerboard assay; assay type: functional; outline: as §2
Acinetobacter baumannii [13] = test: Antibacterial activity against Acinetobacter baumannii AB14 harboring OXA-23 clone 1 assessed as reduction in bacterial growth incubated for 24 hrs; assay type: functional
[14] = test system: Stenotrophomonas maltophilia; test: Antibacterial activity against Stenotrophomonas maltophilia SMB07 assessed as reduction in bacterial growth incubated for 24 hrs in presence of curcumin; assay type: functional
Staphylococcus aureus [15] = test: Antibacterial activity against methicillin-resistant Staphylococcus aureus NCTC 12493 assessed as reduction in bacterial growth incubated for 24 hrs in presence of curcumin; assay type: functional
Pseudomonas aeruginosa [16] = test: Antibacterial activity against Pseudomonas aeruginosa PA30 harboring VIM-2 assessed as reduction in bacterial growth incubated for 24 hrs in presence of curcumin; assay type: functional
Escherichia coli [17] = test: Antibacterial activity against Escherichia coli EC204 harboring NDM-1 assessed as reduction in bacterial growth incubated for 24 hrs; assay type: functional
Acinetobacter baumannii [18] = test: Antibacterial activity against Acinetobacter baumannii AB12 harboring OXA-23 assessed as reduction in bacterial growth incubated for 24 hrs; assay type: functional
Staphylococcus aureus [19] = test: Antibacterial activity against methicillin-resistant Staphylococcus aureus NCTC 12493 assessed as reduction in bacterial growth incubated for 24 hrs; assay type: functional
Enterococcus faecalis [20] = test: Antibacterial activity against Enterococcus faecalis ATCC 29212 assessed as reduction in bacterial growth incubated for 24 hrs; settings: ATCC 29212, 24 h
Staphylococcus aureus [21] = test: Antibacterial activity against Staphylococcus aureus ATCC 25923 assessed as reduction in bacterial growth incubated for 24 hrs; assay type: functional
Enterococcus faecium [22] = test: Synergistic antibacterial activity against vancomycin-resistant Enterococcus faecium OEF42 assessed as fractional inhibitory concentration index measured after 24 hrs in presence of curcumin by checkerboard assay; assay type: functional; outline: as §2
Pseudomonas aeruginosa [23] = test: Antibacterial activity against Pseudomonas aeruginosa ATCC 27853 assessed as reduction in bacterial growth incubated for 24 hrs; assay type: functional
Pseudomonas aeruginosa [24] = test: Antibacterial activity against Pseudomonas aeruginosa ATCC 27853 assessed as log reduction in colony forming units at MIC measured after 6 hrs by time kill assay; assay type: functional
Outline: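 Time-kill in Mueller-Hinton 2 broth. Inoculum was a 1/1000 dilution of a 16 h overnight culture, about 10^6 CFU/mL, 10 mL per tube. Arms were each agent alone at ×1 MIC, or the combination at ×1 MIC plus ×0.5 MIC partner. Incubated at 37 °C with continuous agitation for 24 h. Samples taken at 0, 2, 4, 6 and 24 h, serially diluted and plated on IsoSensitest agar for CFU counts.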

Pseudomonas aeruginosa [25] = test: Antibacterial activity against Pseudomonas aeruginosa PAO1 assessed as reduction in bacterial growth incubated for 24 hrs; assay type: functional
Streptococcus pyogenes [26] = test: Antibacterial activity against Streptococcus pyogenes SPY1 assessed as reduction in bacterial growth incubated for 24 hrs; assay type: functional
[27] = test system: Stenotrophomonas maltophilia; test: Antibacterial activity against Stenotrophomonas maltophilia SMB07 assessed as reduction in bacterial growth incubated for 24 hrs; assay type: functional
Escherichia coli [28] = test: Antibacterial activity against Escherichia coli NCTC 12241 assessed as reduction in bacterial growth incubated for 24 hrs; assay type: functional
[29] = test system: Stenotrophomonas maltophilia; test: Antibacterial activity against Stenotrophomonas maltophilia SMS01 assessed as reduction in bacterial growth incubated for 24 hrs; assay type: functional
Acinetobacter baumannii [30] = test: Antibacterial activity against Acinetobacter baumannii NCTC 19606 assessed as reduction in bacterial growth incubated for 24 hrs; assay type: functional
Enterococcus faecium [31] = test: Antibacterial activity against vancomycin-resistant Enterococcus faecium OEF65 assessed as reduction in bacterial growth incubated for 24 hrs; assay type: functional
[32] = test system: Stenotrophomonas maltophilia; test: Synergistic antibacterial activity against Stenotrophomonas maltophilia SMB07 assessed as fractional inhibitory concentration index measured after 24 hrs in presence of curcumin by checkerboard assay; assay type: functional; outline: as §1
Pseudomonas aeruginosa [33] = test: Antibacterial activity against Pseudomonas aeruginosa PA14 assessed as reduction in bacterial growth incubated for 24 hrs; assay type: functional
Streptococcus pyogenes [34] = test: Antibacterial activity against Streptococcus pyogenes SPY3 assessed as reduction in bacterial growth incubated for 24 hrs in presence of polymyxin B; assay type: functional
Escherichia coli [35] = test: Antibacterial activity against Escherichia coli EC204 harboring NDM-1 assessed as reduction in bacterial growth incubated for 24 hrs in presence of polymyxin B; assay type: functional
[36] = test system: Stenotrophomonas maltophilia; test: Antibacterial activity against Stenotrophomonas maltophilia NCTC 10258 assessed as reduction in bacterial growth incubated for 24 hrs in presence of polymyxin B; assay type: functional
Enterococcus faecium [37] = test: Antibacterial activity against vancomycin-resistant Enterococcus faecium OEF65 assessed as reduction in bacterial growth incubated for 24 hrs in presence of polymyxin B; assay type: functional
Acinetobacter baumannii [38] = test: Potentiation of polymyxin B-induced antibacterial activity against Acinetobacter baumannii NCTC 19606 assessed as fold reduction in polymyxin B MIC measured after 24 hrs in presence of polymyxin B by checkerboard assay; assay type: functional
Pseudomonas aeruginosa [39] = test: Potentiation of polymyxin B-induced antibacterial activity against Pseudomonas aeruginosa ATCC 27853 assessed as fold reduction in polymyxin B MIC measured after 24 hrs in presence of polymyxin B by checkerboard assay; assay type: functional

| SMILES | MIC (Escherichia coli [2]) [µM] | MIC (Streptococcus pyogenes [4]) [µM] | MIC [5] [µM] | MIC (Streptococcus pyogenes [6]) [µM] | MIC (Staphylococcus aureus [7]) [µM] | MIC (Acinetobacter baumannii [8]) [µM] | MIC (Pseudomonas aeruginosa [10]) [µM] | MIC (Enterococcus faecium [11]) [µM] | MIC (Acinetobacter baumannii [13]) [µM] | MIC (Escherichia coli [17]) [µM] | MIC (Acinetobacter baumannii [18]) [µM] | MIC (Staphylococcus aureus [19]) [µM] | MIC (Enterococcus faecalis [20]) [µM] | MIC (Staphylococcus aureus [21]) [µM] | MIC (Pseudomonas aeruginosa [23]) [µM] | MIC (Pseudomonas aeruginosa [25]) [µM] | MIC (Streptococcus pyogenes [26]) [µM] | MIC [27] [µM] | MIC (Escherichia coli [28]) [µM] | MIC [29] [µM] | other results |
| --- | --- | --- | --- | --- | --- | --- | --- | --- | --- | --- | --- | --- | --- | --- | --- | --- | --- | --- | --- | --- | --- |
| CC[C@H](C)CCCCC(=O)N[C@@H](CCN)C(=O)N[C@H](C(=O)N[C@@H](CCN)C(=O)N[C@H]1CCNC(=O)[C@H]([C@@H](C)O)NC(=O)[C@H](CCN)NC(=O)[C@H](CCN)NC(=O)[C@H](CC(C)C)NC(=O)[C@@H](Cc2ccccc2)NC(=O)[C@H](CCN)NC1=O)[C@@H](C)O.O=S(=O)(O)O | 0.096 | 12.3 | 1.5 | 3.1 | 98 | 0.19 | 0.39 | 98 | 0.096 | 0.096 | 0.19 | 98 | 98 | 98 | 0.39 | 0.78 | 6.1 | 1.5 | 0.048 | 6.1 | fractional inhibitory concentration index (FICI) [1]: 0.012; fractional inhibitory concentration index (FICI) (Escherichia coli [3]): 0.266; MIC (Enterococcus faecalis [9]): 0.096 µM; fractional inhibitory concentration index (FICI) (Staphylococcus aureus [12]): 0.156; MIC [14]: 0.0313 µM; MIC (Staphylococcus aureus [15]): 0.79 µM; MIC (Pseudomonas aeruginosa [16]): 0.19 µM; fractional inhibitory concentration index (FICI) (Enterococcus faecium [22]): 0.094; Activity (Pseudomonas aeruginosa [24]): 2 log10CFU/ml; MIC (Acinetobacter baumannii [30]): 0.19 µM; MIC (Enterococcus faecium [31]): 49 µM; fractional inhibitory concentration index (FICI) [32]: 0.023; MIC (Pseudomonas aeruginosa [33]): 0.78 µM |
| COc1cc(/C=C/C(=O)CC(=O)/C=C/c2ccc(O)c(OC)c2)ccc1O [CURCUMIN] | 2780 (≈ 1020 µg/mL) | 174 (≈ 64.1 µg/mL) | 2780 (≈ 1020 µg/mL) | 174 (≈ 64.1 µg/mL) | 2780 (≈ 1020 µg/mL) | 2780 (≈ 1020 µg/mL) | 2780 (≈ 1020 µg/mL) | 350 (≈ 129 µg/mL) | 1390 (≈ 512 µg/mL) | 2780 (≈ 1020 µg/mL) | 2780 (≈ 1020 µg/mL) | 2780 (≈ 1020 µg/mL) | 350 (≈ 129 µg/mL) | 2780 (≈ 1020 µg/mL) | 1390 (≈ 512 µg/mL) | 1390 (≈ 512 µg/mL) | 350 (≈ 129 µg/mL) | 2780 (≈ 1020 µg/mL) | 2780 (≈ 1020 µg/mL) | 2780 (≈ 1020 µg/mL) | MIC (Streptococcus pyogenes [34]): 43 µM; MIC (Escherichia coli [35]): 174 µM; MIC [36]: 22 µM; MIC (Acinetobacter baumannii [30]): 2780 µM (≈ 1020 µg/mL); MIC (Enterococcus faecium [31]): 174 µM (≈ 64.1 µg/mL); MIC (Enterococcus faecium [37]): 43 µM; fold change (FC) (Acinetobacter baumannii [38]): 3; fold change (FC) (Pseudomonas aeruginosa [39]): 3; MIC (Pseudomonas aeruginosa [33]): 1390 µM (≈ 512 µg/mL) |
